# Results as given in ChEMBL document CHEMBL5244225, “Bioassay-Guided Isolation of Fungistatic Compounds from Mimosa caesalpiniifolia Leaves” (J Nat Prod, 2019).
# The source made the active and inactive calls. No cut-off for these calls is given here.
# Experiments:
# Pichia kudriavzevii [1] = assay: Antifungal activity against Candida krusei ATCC 6258 assessed as inhibition of microbial growth incubated for 24 hrs by broth microdilution method; format: functional, organism-based; conditions: for IC50: ATCC 6258, 24 h; for IC90: ATCC 6258, time 24 hrs
# Outline: (§1)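 Broth microdilution following CLSI M27-A3 and supplement M27-S4. Pure compounds were tested at 100 down to 0.06 μg mL−1 in a 10-step series, diluted from DMSO (≤1% DMSO final). Fluconazole served as the fungistatic control. Plates were incubated at 37 °C for 24 h and growth was read spectrophotometrically at 530 nm. IC50 and IC90 were taken as 50% and 90% growth inhibition.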
# Nakaseomyces glabratus [2] = assay: Antifungal activity against Candida glabrata ATCC 90030 assessed as inhibition of microbial growth incubated for 24 hrs by broth microdilution method; format: functional, organism-based; conditions: for IC50: ATCC 90030, 24 h; for IC90: ATCC 90030, time 24 hrs; outline: as §1
# Pichia kudriavzevii [3] = assay: Antifungal activity against Candida krusei ATCC 6258 assessed as inhibition of microbial growth at 100 to 0.06 ug/ml incubated for 24 hrs by broth microdilution method; format: functional, organism-based; conditions: dose 100-0.06 µg/ml
# Pichia kudriavzevii [4] = assay: Synergistic antifungal activity against Candida krusei ATCC 6258 assessed as fractional inhibitory concentration index incubated for 24 hrs in the presence of 3-(beta-D-glucopyranosyloxy)sitosterol by checkerboard assay; format: functional
# Outline: (§2)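 Checkerboard pairing of two compounds serially diluted in Mueller−Hinton broth, incubated for 24 h at 37 °C, with growth read spectrophotometrically at 530 nm. Each FIC is the compound's IC in combination divided by its IC alone, and ΣFIC is the sum of the FIC values. ΣFIC ≤0.5 was taken as synergy, 0.5–4 as no interaction and >4 as antagonism.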
# Pichia kudriavzevii [5] = assay: Antifungal activity against Candida krusei ATCC 6258 assessed as inhibition of microbial growth incubated for 24 hrs in the presence of 3-(beta-D-glucopyranosyloxy)sitosterol by broth microdilution method; format: functional, organism-based; conditions: ATCC 6258, 24 h
# Outline: (§3)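 Checkerboard combination of two compounds, each serially diluted in Mueller−Hinton broth. Ranges were set so that, after adding inoculum, concentrations sat at the range averages. Plates were incubated for 24 h at 37 °C and growth was quantified at 530 nm, as in the single-agent microdilution test. The inhibitory concentration of each compound was determined in combination.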
# Nakaseomyces glabratus [6] = assay: Additive antifungal activity against Candida glabrata ATCC 90030 assessed as fractional inhibitory concentration index incubated for 24 hrs in the presence of 3-(beta-D-glucopyranosyloxy)sitosterol by checkerboard assay; format: functional; outline: as §2
# Nakaseomyces glabratus [7] = assay: Selectivity index, ratio of IC50 for antifungal activity against Candida glabrata ATCC 90030 to IC50 for antifungal activity against Candida glabrata ATCC 90030 in the presence of 3-(beta-D-glucopyranosyloxy)sitosterol; format: functional
# Nakaseomyces glabratus [8] = assay: Antifungal activity against Candida glabrata ATCC 90030 assessed as inhibition of microbial growth incubated for 24 hrs in the presence of 3-(beta-D-glucopyranosyloxy)sitosterol by broth microdilution method; format: functional, organism-based; conditions: ATCC 90030, 24 h; outline: as §3
Compound,IC50 (Pichia kudriavzevii [1]) [µg/mL],IC90 (Pichia kudriavzevii [1]) [µg/mL],IC50 (Nakaseomyces glabratus [2]) [µg/mL],further results
C[C@H]1O[C@@H](c2c(O)cc3oc(-c4ccc(O)cc4)cc(=O)c3c2O)C[C@H](O)[C@H]1O,250,1000,1000,
O=c1cc(-c2ccc(O)c(O)c2)oc2cc(O)cc(O)c12 [LUTEOLIN],,,15,Activity (Pichia kudriavzevii [3]): inactive
O=C(O)c1cc(O)c(O)c(O)c1 [GALLIC ACID],,,60,Activity (Pichia kudriavzevii [3]): inactive
O=C(O)/C=C/c1c(O)cc2oc(-c3ccc(O)cc3)cc(=O)c2c1O,15,,3.9,
C[C@H]1O[C@@H](c2c(O)cc(O)c3c(=O)cc(-c4ccc(O)cc4)oc23)C[C@@H](O)[C@@H]1O,7.8,250,3.9,IC90 (Nakaseomyces glabratus [2]): 500 µg/mL
C[C@@H]1O[C@@H](O[C@H]2C(=O)[C@@H](O)[C@H](C)O[C@@H]2c2c(O)cc(O)c3c(=O)cc(-c4ccc(O)c(O)c4)oc23)[C@H](O)[C@H](O)[C@H]1O,100,,60,
O=C(O)/C=C/c1c(O)cc(O)c2c(=O)cc(-c3ccc(O)cc3)oc12,125,250,3.9,IC90 (Nakaseomyces glabratus [2]): 250 µg/mL
C[C@@]12Oc3cc4oc(-c5ccc(O)cc5)cc(=O)c4c(O)c3[C@@H](C[C@H](O)[C@H]1O)O2,62.5,250,7.8,IC90 (Nakaseomyces glabratus [2]): 500 µg/mL
O=c1c(O)c(-c2ccc(O)c(O)c2)oc2cc(O)cc(O)c12 [QUERCETIN],100,,60,
C[C@@H]1O[C@@H](O[C@H]2C(=O)[C@@H](O)[C@H](C)O[C@@H]2c2c(O)cc3oc(-c4ccc(O)c(O)c4)cc(=O)c3c2O)[C@H](O)[C@H](O)[C@H]1O,,,100,Activity (Pichia kudriavzevii [3]): inactive
CCOC(=O)c1cc(O)c(O)c(O)c1 [ETHYLGALLATE],15,,15,fractional inhibitory concentration index (FICI) (Pichia kudriavzevii [4]): 0.1; IC50 (Pichia kudriavzevii [5]): 1 µg/mL; fractional inhibitory concentration index (FICI) (Nakaseomyces glabratus [6]): 0.5; Ratio IC50 (Nakaseomyces glabratus [7]): 100; IC50 (Nakaseomyces glabratus [8]): 2.5 µg/mL
OC(Cn1cncn1)(Cn1cncn1)c1ccc(F)cc1F [FLUCONAZOLE],16,,4,
